# Test results published in ChEMBL document CHEMBL5316332 (J Med Chem, 2023).
# Activity calls are given as the source filed them. No cut-off for these calls is given here.
# Test system: not listed separately
# Assay: Metabolic stability in human liver microsomes assessed as half life at 2 uM and mesured upto 60 mins in presence of NADPH by UHPLC-MS analysis
# Type: ADME, Microsome
# Conditions: microsomes, 1 h, 2 µM
row,t1/2 [min],Compound
1,80,NC(=O)c1cccc(CNC(=O)c2ccc3nc(-c4ccc5cnccc5c4)n(C4CCCC4)c3c2)c1
2,305,COc1cnc(Nc2cccc(S(N)(=O)=O)c2)nc1N1CCN(c2ccccc2)C(=O)C1
3,22,CNC(=O)CCc1ccc(C(=O)NCc2cccc(N3CCN(c4nc(Nc5cccc(S(N)(=O)=O)c5)ncc4OC)CC3)c2)cc1

# Test system: not listed separately
# Assay: Inhibition of BMP signalling pathway in BMP2-stimulated human HEK293T cells expressing BRE and luciferase reporter assessed as inhibition of luciferase transactivation by measuring BRE-reporter activity preincubated for 30 mins followed by BMP2 stimulation and measured after 6 hrs by Bright-GLO mediated luciferase assay
# Type: cell-based
# Conditions: HEK-293T
# Procedure, shortened: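 293T cells stably carrying a BMP-responsive-element luciferase reporter, 2 × 10^4 per well, attached overnight in phenol-red-free DMEM with 2 mM glycine and 2% heat-inactivated FBS. Pretreated 30 min with inhibitor, then 5 ng/mL BMP2 for 6 h. Bright-Glo luminescence read; IC50 by nonlinear regression.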
row,IC50 [nM],Compound
1,24100,CNC(=O)[C@@H]1CC[C@@H](n2c(-c3ccc4cnccc4c3)nc3ccc(C(=O)NCc4cccc(C(N)=O)c4)cc32)C1
2,6190,NC(=O)c1cccc(CNC(=O)c2ccc3nc(-c4ccc5cnccc5c4)n(C4CCCC4)c3c2)c1
3,6920,COc1cnc(Nc2cccc(S(N)(=O)=O)c2)nc1N1CCN(c2ccccc2)C(=O)C1
4,4870,CNC(=O)CCc1ccc(C(=O)NCc2cccc(N3CCN(c4nc(Nc5cccc(S(N)(=O)=O)c5)ncc4OC)CC3)c2)cc1

# Target: T1, Activin receptor type-1 (Homo sapiens, UniProt Q04771)
# T1 sequence (Q04771 whole entry): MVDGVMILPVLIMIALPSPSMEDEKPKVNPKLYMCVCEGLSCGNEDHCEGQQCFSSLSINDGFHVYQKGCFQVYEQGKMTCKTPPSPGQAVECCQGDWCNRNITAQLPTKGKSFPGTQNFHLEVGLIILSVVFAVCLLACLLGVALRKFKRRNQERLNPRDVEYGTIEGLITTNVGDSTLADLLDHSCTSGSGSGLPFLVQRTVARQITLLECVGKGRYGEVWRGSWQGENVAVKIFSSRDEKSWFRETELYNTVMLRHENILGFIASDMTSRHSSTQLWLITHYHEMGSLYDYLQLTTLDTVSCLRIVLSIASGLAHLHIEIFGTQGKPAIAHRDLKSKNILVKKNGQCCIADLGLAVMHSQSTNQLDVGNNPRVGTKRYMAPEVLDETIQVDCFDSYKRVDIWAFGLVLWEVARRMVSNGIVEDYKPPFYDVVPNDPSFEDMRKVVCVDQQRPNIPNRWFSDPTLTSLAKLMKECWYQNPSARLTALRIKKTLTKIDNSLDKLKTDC
# Assay: Inhibition of ACVR1 (unknown origin) by LanthaScreen TR-FRET assay
# Conditions: not given
# Procedure, shortened: (§1)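 Outsourced SelectScreen profiling using a LanthaScreen TR-FRET binding format, in which a tight-binding tracer is displaced from the kinase.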
row,IC50 [nM],Compound
1,251,CNC(=O)[C@@H]1CC[C@@H](n2c(-c3ccc4cnccc4c3)nc3ccc(C(=O)NCc4cccc(C(N)=O)c4)cc32)C1
2,124,NC(=O)c1cccc(CNC(=O)c2ccc3nc(-c4ccc5cnccc5c4)n(C4CCCC4)c3c2)c1
3,> 1000,CNC(=O)CCc1ccc(C(=O)NCc2cccc(N3CCN(c4nc(Nc5cccc(S(N)(=O)=O)c5)ncc4OC)CC3)c2)cc1

# Target: Bone morphogenetic protein receptor type-1A (Homo sapiens, UniProt P36894)
# Sequence (P36894 whole entry): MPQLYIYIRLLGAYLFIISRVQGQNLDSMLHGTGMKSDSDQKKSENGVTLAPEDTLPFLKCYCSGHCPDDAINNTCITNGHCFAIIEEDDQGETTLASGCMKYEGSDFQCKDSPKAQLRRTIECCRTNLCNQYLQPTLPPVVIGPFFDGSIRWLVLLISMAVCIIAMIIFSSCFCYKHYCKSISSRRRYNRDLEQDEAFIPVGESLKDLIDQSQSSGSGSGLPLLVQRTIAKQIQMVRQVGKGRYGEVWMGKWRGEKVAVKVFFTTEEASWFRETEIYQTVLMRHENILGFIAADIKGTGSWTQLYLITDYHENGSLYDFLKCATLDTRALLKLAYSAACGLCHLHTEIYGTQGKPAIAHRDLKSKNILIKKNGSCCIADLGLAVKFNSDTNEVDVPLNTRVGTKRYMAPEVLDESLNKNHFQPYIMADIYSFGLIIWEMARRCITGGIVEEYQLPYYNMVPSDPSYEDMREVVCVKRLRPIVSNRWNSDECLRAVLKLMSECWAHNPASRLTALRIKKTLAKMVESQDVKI
# Assay: Inhibition of BMPR1A (unknown origin) by LanthaScreen TR-FRET assay
# Conditions: not given
# Procedure, shortened: as §1
IC50 [nM],inhibition,Compound
> 1000,,CNC(=O)[C@@H]1CC[C@@H](n2c(-c3ccc4cnccc4c3)nc3ccc(C(=O)NCc4cccc(C(N)=O)c4)cc32)C1
> 1000,,NC(=O)c1cccc(CNC(=O)c2ccc3nc(-c4ccc5cnccc5c4)n(C4CCCC4)c3c2)c1
,inactive,COc1cnc(Nc2cccc(S(N)(=O)=O)c2)nc1N1CCN(c2ccccc2)C(=O)C1
,inactive,CNC(=O)CCc1ccc(C(=O)NCc2cccc(N3CCN(c4nc(Nc5cccc(S(N)(=O)=O)c5)ncc4OC)CC3)c2)cc1

# Target: Activin receptor type-2A (Homo sapiens, UniProt P27037)
# Sequence (P27037 whole entry): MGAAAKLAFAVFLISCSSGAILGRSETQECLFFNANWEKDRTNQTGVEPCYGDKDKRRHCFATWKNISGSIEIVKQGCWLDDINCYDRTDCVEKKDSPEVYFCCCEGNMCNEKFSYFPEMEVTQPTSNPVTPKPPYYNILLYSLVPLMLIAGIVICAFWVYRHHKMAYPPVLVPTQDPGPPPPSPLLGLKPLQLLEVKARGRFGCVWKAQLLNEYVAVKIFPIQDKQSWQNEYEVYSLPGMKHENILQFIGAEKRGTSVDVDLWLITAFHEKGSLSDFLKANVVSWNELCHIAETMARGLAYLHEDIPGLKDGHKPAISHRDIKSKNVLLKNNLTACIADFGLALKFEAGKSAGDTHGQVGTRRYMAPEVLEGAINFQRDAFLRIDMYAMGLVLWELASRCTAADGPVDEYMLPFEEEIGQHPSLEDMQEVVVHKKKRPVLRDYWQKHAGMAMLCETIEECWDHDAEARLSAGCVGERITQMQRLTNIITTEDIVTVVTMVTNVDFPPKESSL
# Assay: Inhibition of ACVR2A (unknown origin) by LanthaScreen TR-FRET assay
# Conditions: not given
# Procedure, shortened: as §1
row,inhibition,Compound
1,inactive,CNC(=O)[C@@H]1CC[C@@H](n2c(-c3ccc4cnccc4c3)nc3ccc(C(=O)NCc4cccc(C(N)=O)c4)cc32)C1
2,inactive,NC(=O)c1cccc(CNC(=O)c2ccc3nc(-c4ccc5cnccc5c4)n(C4CCCC4)c3c2)c1
3,inactive,COc1cnc(Nc2cccc(S(N)(=O)=O)c2)nc1N1CCN(c2ccccc2)C(=O)C1
4,inactive,CNC(=O)CCc1ccc(C(=O)NCc2cccc(N3CCN(c4nc(Nc5cccc(S(N)(=O)=O)c5)ncc4OC)CC3)c2)cc1

# Target: TGF-beta receptor type-2 (Homo sapiens, UniProt P37173)
# Sequence (P37173 whole entry): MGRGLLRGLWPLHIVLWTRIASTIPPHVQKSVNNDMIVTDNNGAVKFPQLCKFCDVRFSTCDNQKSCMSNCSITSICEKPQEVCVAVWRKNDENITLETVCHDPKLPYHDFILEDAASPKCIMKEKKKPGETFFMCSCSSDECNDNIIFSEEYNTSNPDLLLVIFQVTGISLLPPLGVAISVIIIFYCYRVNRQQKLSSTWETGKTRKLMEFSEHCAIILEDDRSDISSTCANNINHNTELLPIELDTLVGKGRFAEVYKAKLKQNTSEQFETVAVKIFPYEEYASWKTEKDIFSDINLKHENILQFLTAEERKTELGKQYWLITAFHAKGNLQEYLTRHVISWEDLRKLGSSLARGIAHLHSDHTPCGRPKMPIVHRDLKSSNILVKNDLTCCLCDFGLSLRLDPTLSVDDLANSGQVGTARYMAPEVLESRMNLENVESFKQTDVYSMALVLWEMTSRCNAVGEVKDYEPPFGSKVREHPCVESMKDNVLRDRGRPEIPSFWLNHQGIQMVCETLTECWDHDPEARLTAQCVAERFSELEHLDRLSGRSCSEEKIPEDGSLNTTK
# Assay: Inhibition of TGFBR2 (unknown origin) by LanthaScreen TR-FRET assay
# Conditions: not given
# Procedure, shortened: as §1
row,inhibition,Compound
1,inactive,CNC(=O)[C@@H]1CC[C@@H](n2c(-c3ccc4cnccc4c3)nc3ccc(C(=O)NCc4cccc(C(N)=O)c4)cc32)C1
2,inactive,NC(=O)c1cccc(CNC(=O)c2ccc3nc(-c4ccc5cnccc5c4)n(C4CCCC4)c3c2)c1
3,inactive,COc1cnc(Nc2cccc(S(N)(=O)=O)c2)nc1N1CCN(c2ccccc2)C(=O)C1
4,inactive,CNC(=O)CCc1ccc(C(=O)NCc2cccc(N3CCN(c4nc(Nc5cccc(S(N)(=O)=O)c5)ncc4OC)CC3)c2)cc1

# Target: Activin receptor type-2B (Homo sapiens, UniProt Q13705)
# Sequence (Q13705 whole entry): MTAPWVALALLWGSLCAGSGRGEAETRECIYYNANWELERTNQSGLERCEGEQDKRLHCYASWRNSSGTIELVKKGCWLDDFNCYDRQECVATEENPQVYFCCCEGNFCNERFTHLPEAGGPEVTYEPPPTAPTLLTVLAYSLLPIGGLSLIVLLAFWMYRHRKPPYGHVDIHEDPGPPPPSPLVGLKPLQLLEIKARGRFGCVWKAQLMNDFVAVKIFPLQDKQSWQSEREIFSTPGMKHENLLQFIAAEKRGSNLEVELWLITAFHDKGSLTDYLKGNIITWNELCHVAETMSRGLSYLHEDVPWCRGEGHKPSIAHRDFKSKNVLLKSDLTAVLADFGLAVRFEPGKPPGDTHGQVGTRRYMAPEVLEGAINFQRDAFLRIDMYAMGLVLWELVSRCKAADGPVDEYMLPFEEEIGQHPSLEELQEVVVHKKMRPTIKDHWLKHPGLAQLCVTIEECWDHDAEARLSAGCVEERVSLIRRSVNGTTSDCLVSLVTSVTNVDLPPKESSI
# Assay: Inhibition of ACVR2B (unknown origin) by LanthaScreen TR-FRET assay
# Conditions: not given
# Procedure, shortened: as §1
row,inhibition,Compound
1,inactive,CNC(=O)[C@@H]1CC[C@@H](n2c(-c3ccc4cnccc4c3)nc3ccc(C(=O)NCc4cccc(C(N)=O)c4)cc32)C1
2,inactive,NC(=O)c1cccc(CNC(=O)c2ccc3nc(-c4ccc5cnccc5c4)n(C4CCCC4)c3c2)c1
3,inactive,COc1cnc(Nc2cccc(S(N)(=O)=O)c2)nc1N1CCN(c2ccccc2)C(=O)C1
4,inactive,CNC(=O)CCc1ccc(C(=O)NCc2cccc(N3CCN(c4nc(Nc5cccc(S(N)(=O)=O)c5)ncc4OC)CC3)c2)cc1

# Target: T2, Bone morphogenetic protein receptor type-2 (Homo sapiens, UniProt Q13873)
# T2 sequence (Q13873 whole entry): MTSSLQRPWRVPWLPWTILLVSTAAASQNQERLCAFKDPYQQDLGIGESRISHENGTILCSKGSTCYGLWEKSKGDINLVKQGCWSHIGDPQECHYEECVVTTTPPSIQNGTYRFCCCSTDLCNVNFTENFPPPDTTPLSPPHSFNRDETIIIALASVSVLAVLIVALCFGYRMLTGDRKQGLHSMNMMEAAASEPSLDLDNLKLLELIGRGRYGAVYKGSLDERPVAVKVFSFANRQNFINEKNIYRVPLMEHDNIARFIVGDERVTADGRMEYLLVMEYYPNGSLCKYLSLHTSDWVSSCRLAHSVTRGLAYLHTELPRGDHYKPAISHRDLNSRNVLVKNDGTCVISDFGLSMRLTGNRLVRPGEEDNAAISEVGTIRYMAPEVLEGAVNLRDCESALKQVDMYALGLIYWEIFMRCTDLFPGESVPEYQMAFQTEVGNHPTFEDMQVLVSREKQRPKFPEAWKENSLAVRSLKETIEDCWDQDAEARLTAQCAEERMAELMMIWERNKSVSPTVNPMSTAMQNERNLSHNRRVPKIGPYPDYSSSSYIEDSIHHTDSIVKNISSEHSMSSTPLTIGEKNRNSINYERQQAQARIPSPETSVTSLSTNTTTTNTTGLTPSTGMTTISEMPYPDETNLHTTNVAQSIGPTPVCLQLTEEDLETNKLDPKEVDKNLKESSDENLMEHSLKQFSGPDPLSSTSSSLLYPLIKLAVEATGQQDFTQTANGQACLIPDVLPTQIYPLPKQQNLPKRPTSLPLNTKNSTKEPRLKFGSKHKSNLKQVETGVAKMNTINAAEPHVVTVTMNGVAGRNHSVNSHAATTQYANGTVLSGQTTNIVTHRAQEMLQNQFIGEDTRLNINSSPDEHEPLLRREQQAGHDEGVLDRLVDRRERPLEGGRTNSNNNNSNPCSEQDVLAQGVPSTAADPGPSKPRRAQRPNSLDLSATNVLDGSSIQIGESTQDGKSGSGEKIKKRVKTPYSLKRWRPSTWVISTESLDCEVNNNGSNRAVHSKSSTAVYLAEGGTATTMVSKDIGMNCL
# Assay: Inhibition of recombinant C-terminal 6His-tagged human BMPR2 (188 to 517 residues) expressed in Escherichia coli Rosetta by LanthaScreen TR-FRET assay
# Conditions: not given
# Procedure, shortened: as §1
row,IC50 [nM],Compound
1,1.8,CNC(=O)[C@@H]1CC[C@@H](n2c(-c3ccc4cnccc4c3)nc3ccc(C(=O)NCc4cccc(C(N)=O)c4)cc32)C1
2,1.2,NC(=O)c1cccc(CNC(=O)c2ccc3nc(-c4ccc5cnccc5c4)n(C4CCCC4)c3c2)c1
3,2.8,COc1cnc(Nc2cccc(S(N)(=O)=O)c2)nc1N1CCN(c2ccccc2)C(=O)C1
4,1.6,CNC(=O)CCc1ccc(C(=O)NCc2cccc(N3CCN(c4nc(Nc5cccc(S(N)(=O)=O)c5)ncc4OC)CC3)c2)cc1

# Test system: not listed separately
# Assay: Metabolic stability in mouse liver microsomes assessed as half life at 2 uM and mesured upto 60 mins in presence of NADPH by UHPLC-MS analysis
# Type: ADME, Microsome
# Conditions: microsomes, 1 h, 2 µM
row,t1/2 [min],Compound
1,45,NC(=O)c1cccc(CNC(=O)c2ccc3nc(-c4ccc5cnccc5c4)n(C4CCCC4)c3c2)c1
2,40,COc1cnc(Nc2cccc(S(N)(=O)=O)c2)nc1N1CCN(c2ccccc2)C(=O)C1
3,7,CNC(=O)CCc1ccc(C(=O)NCc2cccc(N3CCN(c4nc(Nc5cccc(S(N)(=O)=O)c5)ncc4OC)CC3)c2)cc1

# Target: T2, Bone morphogenetic protein receptor type-2
# Assay: Inhibition of recombinant C-terminal 6His-tagged human BMPR2 (188 to 517 residues) expressed in Escherichia coli Rosetta assessed as apparent inhibition constant using ATP as substrate incubated for 30 mins by Morrison plot analysis
# Conditions: read-out: Ki(app)
# Procedure, shortened: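 Purified His-tagged BMPR2 kinase domain with no peptide substrate (intrinsic ATPase). 10 μM ATP, 0.02% Tween-20, kinase buffer, 50 μL, enzyme level optimized for initial-velocity conditions. 30 min at 30 °C. Leftover ATP read by Kinase-Glo luminescence, with no-kinase controls. Kiapp from a modified Morrison equation fitted to normalized fractional activity, assuming no specific inhibition mode.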
row,Ki [nM],Compound
1,6.2,CNC(=O)[C@@H]1CC[C@@H](n2c(-c3ccc4cnccc4c3)nc3ccc(C(=O)NCc4cccc(C(N)=O)c4)cc32)C1
2,8,NC(=O)c1cccc(CNC(=O)c2ccc3nc(-c4ccc5cnccc5c4)n(C4CCCC4)c3c2)c1
3,7,COc1cnc(Nc2cccc(S(N)(=O)=O)c2)nc1N1CCN(c2ccccc2)C(=O)C1
4,20.6,CNC(=O)CCc1ccc(C(=O)NCc2cccc(N3CCN(c4nc(Nc5cccc(S(N)(=O)=O)c5)ncc4OC)CC3)c2)cc1
